Reference: ChEMBL document CHEMBL1158534, “Antimicrobial activity of tryptanthrins in Escherichia coli” (J Med Chem, 2010)
In brackets after ≈: the same amount, converted by molar mass. Activity calls are given as the source filed them. The calls are words filed in the database; no cut-off is given here.

What was measured:
[1] = system: Escherichia coli; experiment: Antibacterial activity against Escherichia coli AS19 in presence of 360 nm light; type: functional, organism-based
[2] = system: Escherichia coli; experiment: Antibacterial activity against Escherichia coli AS19 at 10 ug/ml after 3 days in presence of M9 buffer; type: functional, organism-based
Method in brief: (§1)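 Overnight LB culture of AS19 (pBRF14C) diluted to 10⁵-10⁶ cells/mL in M9 buffer (NH4Cl, Na2HPO4, KH2PO4); tryptanthrins at final 0.05-10 μg/mL (0.2-40 μM), 37 °C up to 72 h. Samples at ~12 h intervals plated on LB + ampicillin, counted after 24 h; surviving fraction relative to untreated M9 cells; duplicate samples, 4-8 repetitions.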

[3] = system: Escherichia coli; experiment: Antibacterial activity against Escherichia coli AS19 at 0.4 ug/ml after 3 days in presence of M9 buffer; type: functional, organism-based; method in brief: as §1
[4] = system: Escherichia coli; experiment: Antibacterial activity against Escherichia coli AS19 after 4 hrs; type: functional; conditions: AS19, 4 h
[5] = system: Escherichia coli; experiment: Antibacterial activity against Escherichia coli AS19 at 0.6 to 2 ug/ml; type: functional, organism-based
[6] = system: Escherichia coli; experiment: Antibacterial activity against Escherichia coli AS19 assessed as growth inhibition at 10 ug/ml after 4 hrs; type: functional, organism-based
[7] = target: T1, DNA topoisomerase 1 (Homo sapiens) (UniProt P11387); experiment: Inhibition of human topoisomerase 1-mediated relaxation of circular DNA at 100 ug/ml
T1 sequence (whole entry): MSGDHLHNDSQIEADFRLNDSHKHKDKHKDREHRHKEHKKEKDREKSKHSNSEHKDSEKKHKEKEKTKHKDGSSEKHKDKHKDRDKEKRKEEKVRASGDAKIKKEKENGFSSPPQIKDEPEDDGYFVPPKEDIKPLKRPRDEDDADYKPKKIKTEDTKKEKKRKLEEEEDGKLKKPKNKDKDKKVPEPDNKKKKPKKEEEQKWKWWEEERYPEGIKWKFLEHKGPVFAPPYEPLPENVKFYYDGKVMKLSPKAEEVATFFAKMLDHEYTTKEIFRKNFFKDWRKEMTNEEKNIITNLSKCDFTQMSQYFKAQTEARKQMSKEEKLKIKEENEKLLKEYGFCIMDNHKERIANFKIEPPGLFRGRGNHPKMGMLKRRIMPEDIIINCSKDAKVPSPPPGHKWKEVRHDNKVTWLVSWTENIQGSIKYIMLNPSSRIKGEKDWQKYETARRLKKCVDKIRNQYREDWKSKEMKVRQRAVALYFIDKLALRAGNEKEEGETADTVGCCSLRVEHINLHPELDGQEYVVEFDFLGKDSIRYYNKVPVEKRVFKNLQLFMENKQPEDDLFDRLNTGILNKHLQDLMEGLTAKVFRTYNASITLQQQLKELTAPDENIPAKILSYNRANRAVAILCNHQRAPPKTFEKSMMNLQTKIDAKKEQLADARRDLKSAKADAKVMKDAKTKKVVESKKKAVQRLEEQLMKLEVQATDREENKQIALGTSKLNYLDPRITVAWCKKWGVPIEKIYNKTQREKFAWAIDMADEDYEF
Method in brief: (§2)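 Relaxation assay: 0.25 μg pGEM-3Z (2743 bp, CsCl-purified) with 1 U human topoisomerase I in 10 mM Tris pH 7.9, 150 mM NaCl, 0.1 mM spermidine, 5% glycerol, tryptanthrin 10-100 μg/mL, 2 h 37 °C (or pre-relaxed 1 h, then drug 1-2 h). Stopped with sarkosyl; 1.5% agarose ± 2 μg/mL chloroquine, 50 V 3-4 h, ethidium stain; drugs bound = (Ldrug−Lo)×360°/28°.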

[8] = system: Escherichia coli; experiment: Antibacterial activity against Escherichia coli AS19 at 0.5 to 10 ug/ml after 3 days in presence of M9 buffer; type: functional, organism-based; conditions: 0.05 to 10 ug/ml, in the assay text read “0.05 to 10 ug/ml” for “0.5 to 10 ug/ml”; method in brief: as §1
[9] = target: T1, DNA topoisomerase 1 (Homo sapiens); experiment: Inhibition of human topoisomerase 1-mediated relaxation of circular DNA; method in brief: as §2
[10] = system: Escherichia coli; experiment: Mutagenic activity in Escherichia coli assessed as induction of frame shift mutation
[11] = system: Escherichia coli; experiment: Antibacterial activity against Escherichia coli AS19 at 0.01 ug/ml; type: functional, organism-based
[12] = system: Escherichia coli; experiment: Antibacterial activity against Escherichia coli AS19 at 0.1 ug/ml; type: functional, organism-based
[13] = system: Escherichia coli; experiment: Antibacterial activity against Escherichia coli AS19 at 1 ug/ml after 4 hrs; type: functional, organism-based
[14] = system: Escherichia coli; experiment: Antibacterial activity against Escherichia coli AS19 at 2.5 to 20 ug/ml after 4 hrs; type: functional, organism-based
[15] = system: Escherichia coli; experiment: Antibacterial activity against Escherichia coli AS19 assessed as cell viability at 10 ug/ml after 20 to 24 hrs; type: functional
Method in brief: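 LB growth assay with AS19 (pBRF14C) at 37 °C with shaking; after 20-24 h exposure, dilutions in M9 buffer plated (200-400 cells) on LB + 30 μg/mL ampicillin, colonies counted after 24 h at 37 °C; viability = treated cells/mL divided by untreated cells/mL.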

| Compound | Activity [1] | Activity [2] | GI50 [4] | growth inhibition (GI) [6] | further results |
| --- | --- | --- | --- | --- | --- |
| O=c1c2ccccc2nc2n1-c1ccc(F)cc1/C2=N\O | inactive | Active | – | – | – |
| O=C1c2cc(F)ccc2-n2c1nc1ccccc1c2=O | – | – | – | – | Activity [3]: Active |
| O=C1c2ccccc2-n2c1nc1nccnc1c2=O | Active | Active | 1.5 µg/mL (≈ 5.99 µM) | Active | Activity [5]: Active |
| O=C1c2ccccc2-n2c1nc1ccccc1c2=O [TRYPTANTHRIN] | – | – | 2.25 µg/mL (≈ 9.06 µM) | Active | – |
| O=Nc1c2ccccc2n2c(O)c3ccccc3nc12 | inactive | – | – | – | – |
| O=C1c2cc([N+](=O)[O-])ccc2-n2c1nc1ccccc1c2=O | – | – | 0.6 µg/mL (≈ 2.05 µM) | Active | inhibition [7]: inactive |
| O=c1c2cccnc2nc2n1-c1ccccc1/C2=N\O | inactive | – | – | – | – |
| O=C1c2ccccc2-n2c1nc1ncccc1c2=O | – | Active | 1.3 µg/mL (≈ 5.22 µM) | Active | Activity [8]: Active; inhibition [9]: inactive; fold change (FC) [10]: 22 |
| O=C1c2cc(F)ccc2-n2c1nc1ncccc1c2=O | – | Active | 0.6 µg/mL (≈ 2.25 µM) | Active | Activity [11]: inactive; Activity [12]: inactive; Activity [13]: Active; Activity [14]: Active; Activity [15]: 15%; fold change (FC) [10]: 4 |
| O=C1c2cc(Br)ccc2-n2c1nc1ccccc1c2=O | – | – | – | – | Activity [3]: Active |
